Laboratory results taken from ChEMBL document CHEMBL4052814, “GNE-781, A Highly Advanced Potent and Selective Bromodomain Inhibitor of Cyclic Adenosine Monophosphate Response Element Binding Protein, Binding Protein (CBP)” (J Med Chem, 2017).
Activity calls are given as the source filed them. The calls are words filed in the database; no cut-off is given here.

How the values were obtained:
[1] = Ratio of unbound concentration in rat brain to plasma at 250 mg/kg measured after 3 hrs postdose; assay type: ADME, organism-based; details: read-out: K(p,uu,brain)
[2] = tested on: Rattus norvegicus; experiment: Neurotoxicity in rat assessed as effect on vocalization and hyperactivity at 250 mg/kg administered as single dose; assay type: toxicity, organism-based; details: in vivo
[3] = target: Bromodomain adjacent to zinc finger domain protein 2B (Homo sapiens, UniProt Q9UIF8); experiment: Displacement of biotinylated histone H3K14 peptide ligand from human recombinant His-tagged BAZ2B measured after 10 mins by TR-FRET assay
[4] = target: Nucleosome-remodeling factor subunit BPTF (Homo sapiens, UniProt Q12830); experiment: Displacement of biotinylated histone H3K14 peptide ligand from recombinant His-tagged BPTF (unknown origin) measured after 10 mins by TR-FRET assay
[5] = target: Bromodomain-containing protein 8 (Homo sapiens, UniProt Q9H0E9); experiment: Displacement of biotinylated histone H3K14 peptide ligand from recombinant His-tagged BRD8 bromodomain-1 (unknown origin) measured after 10 mins by TR-FRET assay
Sequence of Bromodomain-containing protein 8 (Q9H0E9 whole entry): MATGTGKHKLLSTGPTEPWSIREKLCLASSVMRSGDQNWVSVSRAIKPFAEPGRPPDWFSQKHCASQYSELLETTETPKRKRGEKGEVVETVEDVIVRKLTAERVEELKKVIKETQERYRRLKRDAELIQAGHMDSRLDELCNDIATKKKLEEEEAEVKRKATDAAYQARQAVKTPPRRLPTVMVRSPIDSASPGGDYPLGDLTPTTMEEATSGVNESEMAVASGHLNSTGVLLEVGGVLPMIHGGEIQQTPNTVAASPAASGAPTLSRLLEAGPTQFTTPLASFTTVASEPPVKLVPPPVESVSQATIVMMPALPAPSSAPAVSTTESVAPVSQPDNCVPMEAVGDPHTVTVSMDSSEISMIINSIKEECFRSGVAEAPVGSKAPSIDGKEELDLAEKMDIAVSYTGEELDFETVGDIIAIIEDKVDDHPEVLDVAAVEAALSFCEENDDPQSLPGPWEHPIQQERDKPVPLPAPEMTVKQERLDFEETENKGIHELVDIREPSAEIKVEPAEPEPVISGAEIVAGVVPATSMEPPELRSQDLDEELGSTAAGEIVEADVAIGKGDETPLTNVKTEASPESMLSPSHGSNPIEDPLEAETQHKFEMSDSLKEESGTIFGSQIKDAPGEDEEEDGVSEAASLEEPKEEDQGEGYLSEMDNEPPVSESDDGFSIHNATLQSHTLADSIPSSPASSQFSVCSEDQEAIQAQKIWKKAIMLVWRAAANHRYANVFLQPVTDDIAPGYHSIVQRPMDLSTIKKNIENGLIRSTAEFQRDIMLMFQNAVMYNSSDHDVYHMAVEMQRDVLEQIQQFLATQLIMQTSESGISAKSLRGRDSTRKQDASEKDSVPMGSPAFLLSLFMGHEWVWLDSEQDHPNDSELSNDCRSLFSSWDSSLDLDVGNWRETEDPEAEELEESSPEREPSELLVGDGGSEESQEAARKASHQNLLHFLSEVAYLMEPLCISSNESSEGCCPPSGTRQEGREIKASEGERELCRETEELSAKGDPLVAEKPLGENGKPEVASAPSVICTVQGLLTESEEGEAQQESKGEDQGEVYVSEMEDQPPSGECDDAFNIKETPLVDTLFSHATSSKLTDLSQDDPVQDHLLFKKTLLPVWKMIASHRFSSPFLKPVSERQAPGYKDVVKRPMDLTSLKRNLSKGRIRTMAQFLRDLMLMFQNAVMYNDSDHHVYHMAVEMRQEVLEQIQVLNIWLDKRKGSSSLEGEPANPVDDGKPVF

[6] = target: Bromodomain-containing protein 9 (Homo sapiens, UniProt Q9H8M2); experiment: Displacement of biotinylated histone H3K14 peptide ligand from human recombinant His-tagged BRD9 measured after 10 mins by TR-FRET assay
Sequence of Bromodomain-containing protein 9 (Q9H8M2 whole entry): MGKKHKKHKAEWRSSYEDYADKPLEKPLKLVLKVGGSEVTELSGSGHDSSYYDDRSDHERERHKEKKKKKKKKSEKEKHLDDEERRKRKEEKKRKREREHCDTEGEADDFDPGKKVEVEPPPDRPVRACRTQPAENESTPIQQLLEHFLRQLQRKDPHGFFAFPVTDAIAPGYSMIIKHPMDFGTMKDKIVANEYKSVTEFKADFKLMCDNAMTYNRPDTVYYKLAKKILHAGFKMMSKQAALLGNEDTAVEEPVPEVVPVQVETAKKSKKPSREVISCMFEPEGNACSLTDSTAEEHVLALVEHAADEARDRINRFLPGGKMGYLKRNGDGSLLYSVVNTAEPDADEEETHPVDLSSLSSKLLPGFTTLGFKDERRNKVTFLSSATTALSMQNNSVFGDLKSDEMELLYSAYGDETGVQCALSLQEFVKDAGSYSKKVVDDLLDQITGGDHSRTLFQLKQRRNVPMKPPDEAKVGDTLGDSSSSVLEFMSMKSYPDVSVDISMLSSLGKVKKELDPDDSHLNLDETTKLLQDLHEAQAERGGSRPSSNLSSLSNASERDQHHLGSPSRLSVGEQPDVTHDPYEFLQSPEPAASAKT

[7] = target: Chromatin remodeling regulator CECR2 (Homo sapiens, UniProt Q9BXF3); experiment: Displacement of biotinylated histone H3K14 peptide ligand from human recombinant His-tagged CECR2 measured after 10 mins by TR-FRET assay
[8] = target: Histone acetyltransferase KAT2A (Homo sapiens, UniProt Q92830); experiment: Displacement of biotinylated histone H3K14 peptide ligand from recombinant His-tagged human GCN5L2 measured after 10 mins by TR-FRET assay
Sequence of Histone acetyltransferase KAT2A (Q92830 whole entry): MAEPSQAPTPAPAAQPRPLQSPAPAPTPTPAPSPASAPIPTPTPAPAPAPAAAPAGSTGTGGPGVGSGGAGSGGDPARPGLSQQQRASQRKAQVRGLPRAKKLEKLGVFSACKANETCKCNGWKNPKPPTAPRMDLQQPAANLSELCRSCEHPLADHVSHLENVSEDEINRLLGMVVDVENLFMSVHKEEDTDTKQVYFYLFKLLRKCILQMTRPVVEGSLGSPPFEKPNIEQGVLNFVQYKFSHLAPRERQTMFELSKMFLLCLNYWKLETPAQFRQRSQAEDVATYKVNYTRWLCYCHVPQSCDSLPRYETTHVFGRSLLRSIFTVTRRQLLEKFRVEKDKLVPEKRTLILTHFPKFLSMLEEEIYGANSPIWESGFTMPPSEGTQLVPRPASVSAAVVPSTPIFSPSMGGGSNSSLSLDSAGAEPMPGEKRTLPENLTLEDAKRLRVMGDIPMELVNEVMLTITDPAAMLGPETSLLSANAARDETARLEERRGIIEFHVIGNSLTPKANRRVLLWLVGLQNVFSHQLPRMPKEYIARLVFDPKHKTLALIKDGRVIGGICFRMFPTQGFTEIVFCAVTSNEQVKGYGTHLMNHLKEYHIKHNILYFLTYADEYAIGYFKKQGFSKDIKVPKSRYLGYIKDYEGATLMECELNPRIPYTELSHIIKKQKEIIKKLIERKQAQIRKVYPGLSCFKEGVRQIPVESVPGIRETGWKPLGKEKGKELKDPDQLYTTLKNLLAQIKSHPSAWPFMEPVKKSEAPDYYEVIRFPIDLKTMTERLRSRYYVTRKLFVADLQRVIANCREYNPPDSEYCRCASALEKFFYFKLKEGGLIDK

[9] = target: Transcription initiation factor TFIID subunit 1 (Homo sapiens, UniProt P21675); experiment: Displacement of biotinylated histone H3K14 peptide ligand from recombinant His-tagged TAF1 bromodomain-2 (unknown origin) measured after 10 mins by TR-FRET assay
Sequence of Transcription initiation factor TFIID subunit 1 (P21675 whole entry): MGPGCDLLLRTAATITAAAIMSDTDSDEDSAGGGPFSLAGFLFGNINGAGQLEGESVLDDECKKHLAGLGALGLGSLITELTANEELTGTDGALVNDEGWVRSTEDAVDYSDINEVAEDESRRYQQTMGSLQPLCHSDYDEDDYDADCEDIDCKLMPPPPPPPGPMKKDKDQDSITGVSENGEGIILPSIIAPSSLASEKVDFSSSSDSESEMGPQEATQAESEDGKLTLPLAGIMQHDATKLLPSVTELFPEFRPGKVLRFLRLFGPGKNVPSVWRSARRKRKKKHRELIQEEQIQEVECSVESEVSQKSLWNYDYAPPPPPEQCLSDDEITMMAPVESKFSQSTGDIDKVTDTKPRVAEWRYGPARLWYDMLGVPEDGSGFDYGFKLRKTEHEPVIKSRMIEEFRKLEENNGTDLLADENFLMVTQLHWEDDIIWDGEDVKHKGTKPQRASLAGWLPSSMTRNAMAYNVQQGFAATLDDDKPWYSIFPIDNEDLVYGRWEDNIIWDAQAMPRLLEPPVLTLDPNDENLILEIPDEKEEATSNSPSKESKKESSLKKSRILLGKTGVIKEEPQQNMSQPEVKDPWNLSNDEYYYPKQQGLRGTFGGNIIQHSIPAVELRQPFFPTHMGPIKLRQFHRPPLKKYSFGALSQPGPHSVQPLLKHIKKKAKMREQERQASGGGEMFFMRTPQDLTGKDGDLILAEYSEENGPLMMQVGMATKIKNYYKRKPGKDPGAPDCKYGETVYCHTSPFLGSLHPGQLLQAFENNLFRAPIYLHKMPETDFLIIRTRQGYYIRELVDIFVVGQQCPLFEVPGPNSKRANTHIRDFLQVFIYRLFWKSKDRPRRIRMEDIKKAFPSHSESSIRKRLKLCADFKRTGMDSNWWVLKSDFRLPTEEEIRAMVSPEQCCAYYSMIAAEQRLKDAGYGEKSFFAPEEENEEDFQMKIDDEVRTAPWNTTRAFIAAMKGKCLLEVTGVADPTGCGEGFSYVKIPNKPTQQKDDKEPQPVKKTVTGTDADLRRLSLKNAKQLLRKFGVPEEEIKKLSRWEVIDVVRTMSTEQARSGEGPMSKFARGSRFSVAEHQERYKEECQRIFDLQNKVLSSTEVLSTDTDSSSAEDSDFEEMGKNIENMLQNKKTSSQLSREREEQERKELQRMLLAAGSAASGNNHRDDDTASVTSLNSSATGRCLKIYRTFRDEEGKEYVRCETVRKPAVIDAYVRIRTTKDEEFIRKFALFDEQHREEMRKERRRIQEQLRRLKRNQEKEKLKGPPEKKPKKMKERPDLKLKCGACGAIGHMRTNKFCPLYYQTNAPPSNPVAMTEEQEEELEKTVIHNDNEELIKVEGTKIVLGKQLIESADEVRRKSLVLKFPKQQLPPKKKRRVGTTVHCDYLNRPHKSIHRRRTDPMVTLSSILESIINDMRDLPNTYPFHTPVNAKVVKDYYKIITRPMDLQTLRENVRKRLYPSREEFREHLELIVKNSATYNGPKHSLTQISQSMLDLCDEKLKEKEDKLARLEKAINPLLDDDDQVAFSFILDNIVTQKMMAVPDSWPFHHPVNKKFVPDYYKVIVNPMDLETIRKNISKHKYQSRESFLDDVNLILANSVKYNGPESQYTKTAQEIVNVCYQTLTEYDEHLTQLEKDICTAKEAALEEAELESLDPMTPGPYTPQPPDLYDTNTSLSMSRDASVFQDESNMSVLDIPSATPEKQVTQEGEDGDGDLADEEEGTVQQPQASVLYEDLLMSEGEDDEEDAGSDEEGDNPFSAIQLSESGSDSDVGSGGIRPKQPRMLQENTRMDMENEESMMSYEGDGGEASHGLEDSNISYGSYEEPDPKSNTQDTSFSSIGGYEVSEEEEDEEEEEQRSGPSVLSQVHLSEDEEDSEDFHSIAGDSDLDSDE

[10] = Apparent permeability from apical side to basolateral side in MDCK cells at 10 uM measured after 180 mins by LC-MS/MS analysis; assay type: ADME, cell-based, Canis lupus familiaris; details: dog
[11] = Protein binding in dog plasma at 5 uM incubated for 4 hrs measured by LC-MS/MS method; assay type: ADME, cell-free, Canis lupus familiaris; details: read-out: PPB (converted)
[12] = Protein binding in human plasma at 5 uM incubated for 4 hrs measured by LC-MS/MS method; assay type: ADME, cell-free; details: read-out: PPB (converted)
[13] = Protein binding in cynomolgus monkey plasma at 5 uM incubated for 4 hrs measured by LC-MS/MS method; assay type: ADME, cell-free, Macaca fascicularis; details: read-out: PPB (converted)
[14] = Clearance in Sprague-Dawley rat at 1 mg/kg, iv or 5 mg/kg, po by LC-MS/MS method; assay type: ADME, organism-based; details: in vivo
How it was run: (§1)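 Male Sprague-Dawley rats, 6–9 weeks, n = 3 per route. Dosed 1 mg/kg i.v. in PEG400/water (35/65) or 5 mg/kg p.o. in 0.5% methylcellulose, 0.2% Tween 80; oral groups fasted overnight until 4 h post-dose. Catheter blood sampled 0.033–24 h into K2EDTA and spun to plasma. Analysed by non-validated LC-MS/MS.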

[15] = Clearance in cynomolgus monkey at 1 mg/kg, iv or 5 mg/kg, po by LC-MS/MS method; assay type: ADME, organism-based, Macaca fascicularis; details: in vivo
How it was run: (§2)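 Non-naïve male cynomolgus monkeys, at least 2 years old, n = 3 per route. Given 1 mg/kg i.v. in EtOH/PEG400/water (20/15/65) or 5 mg/kg p.o. in 0.5% methylcellulose, 0.2% Tween 80; oral groups fasted. Plasma (K2EDTA) collected pre-dose to 24 h. Analysed by non-validated LC-MS/MS.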

[16] = Half life in CD-1 mouse at 1 mg/kg, iv or 5 mg/kg, po by LC-MS/MS method; assay type: ADME, organism-based; details: in vivo
How it was run: (§3)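 Female CD-1 mice, 6–9 weeks, n = 3 per route. Dosed 1 mg/kg i.v. in PEG400/water (35/65) or 5 mg/kg p.o. as a suspension in 0.5% methylcellulose, 0.2% Tween 80. Serial tail-nick blood sampled to 24 h, diluted in EDTA-water. Parent drug measured by non-validated LC-MS/MS after acetonitrile precipitation with an indomethacin internal standard.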

[17] = Half life in cynomolgus monkey at 1 mg/kg, iv or 5 mg/kg, po by LC-MS/MS method; assay type: ADME, organism-based, Macaca fascicularis; details: in vivo; how it was run: as §2
[18] = Oral bioavailability in CD-1 mouse at 5 mg/kg by LC-MS/MS method; assay type: ADME, organism-based; details: in vivo; how it was run: as §3
[19] = Oral bioavailability in Sprague-Dawley rat at 5 mg/kg by LC-MS/MS method; assay type: ADME, organism-based; details: in vivo; how it was run: as §1
[20] = Cmax in Sprague-Dawley rat at 1 mg/kg, iv or 5 mg/kg, po by LC-MS/MS method; assay type: ADME, organism-based; details: in vivo; how it was run: as §1
[21] = Cmax in cynomolgus monkey at 1 mg/kg, iv or 5 mg/kg, po by LC-MS/MS method; assay type: ADME, organism-based, Macaca fascicularis; details: in vivo; how it was run: as §2
[22] = AUClast in CD-1 mouse at 1 mg/kg, iv or 5 mg/kg, po by LC-MS/MS method; assay type: ADME, organism-based; details: in vivo; how it was run: as §3
[23] = species: Homo sapiens; experiment: Selectivity ratio of IC50 for human recombinant His-tagged BRD4 bromodomain-1 to IC50 for human recombinant His-tagged P300
[24] = Antitumor activity against human MOLM16 cells xenografted in C.B-17 SCID beige mouse assessed as tumor growth inhibition at 3 mg/kg administered via oral gavage as bid for 21 days relative to control; assay type: functional; details: read-out: TGI
How it was run: (§4)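 Female C.B-17 SCID.bg mice received 5 million MOLM-16 cells s.c. in HBSS/Matrigel in the right flank. Dosing began at 130–300 mm3: oral gavage BID for 21 days in 0.5% methylcellulose, 0.2% Tween 80, n=10/group. Caliper volumes taken; %TGI computed from the area under the mixed-model spline-fitted curve per day versus vehicle.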

[25] = Antitumor activity against human MOLM16 cells xenografted in C.B-17 SCID beige mouse assessed as tumor growth inhibition at 30 mg/kg administered via oral gavage as bid for 21 days relative to control; assay type: functional; details: read-out: TGI; how it was run: as §4
[26] = target: Cytochrome P450 2C19 (Homo sapiens, UniProt P33261); experiment: Inhibition of CYP2C19 (unknown origin); assay type: ADME
[27] = target: Cytochrome P450 2D6 (Homo sapiens, UniProt P10635); experiment: Inhibition of CYP2D6 (unknown origin); assay type: ADME
Sequence of Cytochrome P450 2D6 (P10635 whole entry): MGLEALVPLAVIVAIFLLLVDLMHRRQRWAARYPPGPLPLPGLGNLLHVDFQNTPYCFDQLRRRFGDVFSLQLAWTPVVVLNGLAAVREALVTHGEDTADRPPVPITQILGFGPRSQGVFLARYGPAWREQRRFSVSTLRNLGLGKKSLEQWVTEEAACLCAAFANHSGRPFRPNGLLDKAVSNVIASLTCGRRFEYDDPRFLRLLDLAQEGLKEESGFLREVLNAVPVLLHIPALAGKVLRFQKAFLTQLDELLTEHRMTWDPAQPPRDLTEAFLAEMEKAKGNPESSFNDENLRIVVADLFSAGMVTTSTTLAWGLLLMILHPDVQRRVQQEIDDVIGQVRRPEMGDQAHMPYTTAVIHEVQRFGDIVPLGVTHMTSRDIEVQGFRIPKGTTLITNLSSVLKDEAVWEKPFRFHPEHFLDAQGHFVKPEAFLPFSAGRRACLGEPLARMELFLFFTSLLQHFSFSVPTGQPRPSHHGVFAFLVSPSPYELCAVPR

[28] = tested on: Mus musculus; experiment: In vivo inhibition of CBP in human MOLM16 cells xenografted in C.B-17 SCID beige mouse assessed as suppression of MYC transcript levels at 3 mg/kg administered via oral gavage as bid for 21 days measured 2 to 8 hrs post last dose by real time-PCR method; assay type: functional, organism-based
[29] = target: Bromodomain-containing protein 4 (Homo sapiens, UniProt O60885); experiment: Displacement of biotinylated histone H3K14 peptide ligand from human recombinant His-tagged BRD4 bromodomain-1 measured after 10 mins by TR-FRET assay
[30] = target: CREB-binding protein (Homo sapiens, UniProt Q92793); experiment: Inhibition of Halo-tagged histone H3.3 binding to NanoLuc luciferase conjugated human CBP expressed in HEK293 cells after overnight incubation by BRET assay; assay type: cell-based

CNC(=O)N1CCc2c(c(N3CCCc4cc(-c5cnn(C)c5)c(C(F)F)cc43)nn2C2CCOCC2)C1
Kp uu at 3 h [1]: 0.02 | Activity [2]: Non-Toxic | IC50 [3]: > 18 µM | IC50 [4]: > 20 µM | IC50 [5]: > 20 µM | IC50 [6]: > 20 µM | IC50 [7]: > 20 µM | IC50 [8]: > 20 µM | IC50 [9]: > 20 µM | Papp A→B at 3 h, 10 µM [10]: 19 ×10⁻⁶ cm/s | fraction unbound at 4 h, 5 µM [11]: 0.23 | fraction unbound at 4 h, 5 µM [12]: 0.16 | fraction unbound at 4 h, 5 µM [13]: 0.22 | clearance [14]: 3.8 mL/min/kg | clearance [15]: 18 mL/min/kg | half-life [16]: 1.4 h | half-life [17]: 0.72 h | bioavailability [18]: 73% | bioavailability [19]: 37% | Cmax [20]: 4100 nM | Cmax [21]: 1900 nM | AUC(0-t) [22]: 6.5 µM·h | Ratio IC50 [23]: 4250 | inhibition in vivo at 3 mg/kg [24]: 73% | inhibition in vivo at 30 mg/kg [25]: 89% | IC50 [26]: > 10 µM | IC50 [27]: > 10 µM | inhibition [28]: Active

CC(=O)N1CCc2c(c(N3CCCc4cc(-c5cnn(C)c5)c(C(F)F)cc43)nn2C2CCOCC2)C1
Kp uu at 3 h [1]: 0.43 | Activity [2]: Toxic | IC50 [29]: 4.2 µM | IC50 [30]: 0.012 µM | IC50 [3]: > 20 µM | IC50 [4]: > 20 µM | IC50 [5]: > 20 µM | IC50 [6]: > 20 µM | IC50 [7]: 14 µM | IC50 [8]: > 20 µM | IC50 [9]: > 20 µM | Papp A→B at 3 h, 10 µM [10]: 15 ×10⁻⁶ cm/s | fraction unbound at 4 h, 5 µM [11]: 0.19 | fraction unbound at 4 h, 5 µM [12]: 0.16 | fraction unbound at 4 h, 5 µM [13]: 0.21 | clearance [14]: 16 mL/min/kg | clearance [15]: 7.4 mL/min/kg | half-life [16]: 1.1 h | half-life [17]: 2.8 h | bioavailability [18]: 72% | bioavailability [19]: 93% | Cmax [20]: 3200 nM | Cmax [21]: 1600 nM | AUC(0-t) [22]: 13.7 µM·h
